In ChEMBL document CHEMBL1133652, “Selective protection and functionalization of morphine: synthesis and opioid receptor binding properties of 3-amino-3-desoxymorphine derivatives” (J Med Chem, 2000):
pKi: −log10 of the molar value.

Tests used:
[1] = biological target: Kappa-type opioid receptor (Cavia porcellus, UniProt P41144); test: Binding affinity to displace radioligand [3H]U-69593 on Opioid receptor kappa 1 in guinea pig membranes.; format: cell membranes
Mu-type opioid receptor [2] = biological target: T1, Mu-type opioid receptor (Cavia porcellus, UniProt P97266); test: (§1) Binding affinity to displace radioligand [3H]DAMGO on Opioid receptor mu 1 in guinea pig membranes.; format: cell membranes
T1 sequence (P97266 whole entry): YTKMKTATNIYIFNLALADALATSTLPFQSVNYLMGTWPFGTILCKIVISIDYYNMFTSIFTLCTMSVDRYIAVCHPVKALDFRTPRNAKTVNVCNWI

[3] = Inhibition of adenylyl cyclase activity in membranes of the human SH-SY5Y neuroblastoma cell line.; format: functional, cell-based; design: concentration or dose not given beside the values; details: concentration not given here
Method in brief: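 SH-SY5Y membranes (50 µg protein) incubated 15 min at 30 °C with compound at 10 µM final. The mix held 20 mM HEPES pH 7.4, creatine phosphokinase/phosphocreatine, 1 mM phenanthroline, 60 µM IBMX, 0.1 mM GTP and 0.1 mM ATP. Stopped with perchloric acid and neutralized. cAMP measured by [3H]cAMP kit. Reported as % inhibition of basal activity, duplicate, repeated at least three times.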

[4] = Binding affinity to displace radioligand [3H]naltrindole on Opioid receptor delta 1 in guinea pig membranes.
Mu-type opioid receptor [5] = biological target: T1, Mu-type opioid receptor; test: as §1; format: cell membranes; remark: listed apart in the source
Method in brief: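 Guinea pig brain membranes (500 µg protein) incubated with 12 concentrations of compound and 0.25 nM [3H]DAMGO in 50 mM Tris-HCl pH 7.5, 25 °C, 60 min. Nonspecific binding with 10 µM naloxone. Filtration, washes in cold Tris, scintillation counting. IC50 by log-probit least-squares fit, converted to Ki (Cheng-Prusoff). At least three experiments in triplicate, mean ± SE.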

Kappa-type opioid receptor, sequence (P41144 whole entry): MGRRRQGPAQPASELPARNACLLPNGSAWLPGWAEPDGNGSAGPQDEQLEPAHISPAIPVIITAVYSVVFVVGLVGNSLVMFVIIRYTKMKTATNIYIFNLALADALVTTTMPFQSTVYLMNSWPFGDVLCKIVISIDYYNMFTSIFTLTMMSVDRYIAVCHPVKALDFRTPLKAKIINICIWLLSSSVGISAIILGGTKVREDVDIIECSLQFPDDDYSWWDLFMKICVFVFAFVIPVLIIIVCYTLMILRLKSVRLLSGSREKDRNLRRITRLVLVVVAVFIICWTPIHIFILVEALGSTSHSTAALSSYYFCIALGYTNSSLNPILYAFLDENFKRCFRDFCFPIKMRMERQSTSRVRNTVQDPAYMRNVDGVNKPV

Row | SMILES | pKi [1] | pKi (Mu-type opioid receptor [2]) | inhibition [3] [%] | pKi [4] | pKi (Mu-type opioid receptor [5])
1 | C[C@H]1[C@H]2Cc3ccc(N)cc3[C@@]1(C)CCN2CC1CC1 | 8.92 | 8.74 | – | – | –
2 | CN(C)c1ccc2c3c1O[C@H]1[C@@H](O)C=C[C@H]4[C@@H](C2)N(C)CC[C@@]341 | 6.54 | 6.62 | 13 | – | –
3 | CNc1ccc2c3c1O[C@H]1[C@@H](O)C=C[C@H]4[C@@H](C2)N(C)CC[C@@]341 | 5.55 | 7.20 | 29 | – | –
4 | C[C@H]1[C@H]2Cc3ccc(Nc4ccccc4)cc3[C@@]1(C)CCN2CC1CC1 | – | – | – | 8.28 | –
5 | CN1CC[C@]23c4c5ccc(NCc6ccccc6)c4O[C@H]2[C@@H](O)C=C[C@H]3[C@H]1C5 | 5.47 | 7.48 | 17 | – | –
6 | CN1CC[C@]23c4c5ccc(N)c4O[C@H]2[C@@H](O)C=C[C@H]3[C@H]1C5 | 6.13 | – | 26 | – | 7.28
7 | C[C@@H](NC(=O)[C@@H](N)Cc1ccc(O)cc1)C(=O)NCC(=O)N(C)[C@@H](Cc1ccccc1)C(=O)NCCO | – | – | 58 | – | –
8 | CN1CC[C@]23c4c5ccc(Nc6ccccc6)c4O[C@H]2[C@@H](O)C=C[C@H]3[C@H]1C5 | 6.62 | 7.23 | 44 | – | –
